Source: article PMC12218390 (Scientific Reports, 2025)

What was measured:
BHK-21 cells = assay: MTT assay for Maximum Non-Toxic Dose; type: cell-based
[1] = tested on: Dengue virus type-2 (DENV2) in BHK-21 cells; assay: Cytopathic effect; type: cell-based; settings: DENV2-infected BHK-21 cells; concentrations within MNTD
Summary of the method: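 Maximal non-toxic dose in BHK-21 cells was first set by MTT. Cells were seeded at 1 × 10⁵/well and infected with DENV2 (MOI 0.02, DMEM with 2% FBS) for 1 h at 37 °C, 5% CO₂. At 1 h post-infection, compounds diluted in DMEM (2% FBS) within the non-toxic range were added, with castanospermine as the positive control. CPE was scored by phase-contrast microscopy, in triplicate.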

HaCaT cells = assay: MTT cytotoxicity assay; type: cell-based, human; settings: 100 µg/mL
Summary of the method: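 HaCaT keratinocytes were grown in DMEM with 10% FBS and 1% antibiotic-antimycotic at 37 °C, 5% CO₂. Cells were seeded at 1 × 10⁴/well for 24 h, then exposed to 1 to 100 µg/mL for 48 h, with 5-FU as the positive control and untreated cells as baseline. MTT (5 mg/mL) was added for 4 h, then SDS/DMF lysis buffer for 2 h, and plates read at 570 nm as percentage proliferation. Lower concentrations were retested to derive IC50 ± SE.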

[2] = DPPH free radical scavenging assay; type: physicochemical; settings: ascorbic acid as reference
Summary of the method: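 DPPH (4 mg/100 ml in methanol) was mixed with test compound or ascorbic acid at 1 to 500 µg/ml in methanol. The control was DPPH plus methanol, and methanol alone served as blank. Samples were incubated 20–30 min at 37 °C and the decrease in absorbance at 515 nm read. Percentage scavenging was calculated from control versus sample absorbance, in triplicate.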

SMILES | Maximal non-toxic dose (MNTD) (BHK-21 cells) | Inhibition / reduction in cytopathic effects [1] | Cell death (HaCaT cells) | DPPH radical scavenging IC50 [2]
Nc1cc(=O)oc2ccccc12 [Compound T1, 4-aminocoumarin] | 2.5 µg/mL | did not exhibit significant inhibition of cytopathic effects | very low percentages of cell death | –
Cc1ccc(S(=O)(=O)[O-])cc1.Nc1c([I+]c2ccccc2)c(=O)oc2ccccc12 [Compound T2, 4-amino-3-phenyliodoniocoumarin tosylate] | – | up to 12% | more than 60% | ≥ 50 µg/mL
O=c1oc2ccccc2c(Nc2ccccc2)c1I [Compound T4, 3-iodo-4-phenylaminocoumarin] | 1 µg/mL | up to 12% | more than 60% | –
O=c1cc(Nc2ccccc2)c2ccccc2o1 [Compound T5, 4-phenylaminocoumarin] | 0.1 µg/mL | did not exhibit significant inhibition of cytopathic effects | very low percentages of cell death | –
O=c1oc2ccccc2c(N(c2ccccc2)c2ccccc2)c1I [Compound T6, 4-diphenylamino-3-iodocoumarin] | 0.1 µg/mL | did not exhibit significant inhibition of cytopathic effects | very low percentages of cell death | –
O[C@H]1[C@H](O)[C@@H](O)CN2CC[C@H](O)[C@H]12 [castanospermine, reference compound] | – | 68% | – | –
